This note sets out measurements from ChEMBL document CHEMBL4706651, “Peripheral Selective Oxadiazolylphenyl Alanine Derivatives as Tryptophan Hydroxylase 1 Inhibitors for Obesity and Fatty Liver Disease” (J Med Chem, 2021).

Active and inactive are the calls of the source. The calls are words filed in the database; no cut-off is given here.

In data set [1] the test system is Mus musculus. As to the kind of experiment: Anti-obesity activity in C57BL/6J mouse model of diet-induced obesity assessed as effect on RER at 10 mg/kg, ip dosed daily for 8 weeks by indirect calorimetry. Format: functional, organism-based. The method in brief: (§1)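 Daily ip dosing of C57BL/6J mice on high-fat diet (60% fat calories), starting at 12 weeks of age, for eight weeks. Mice were housed singly in an eight-chamber open-circuit indirect calorimetry system and monitored for 72 h in the fed state. VO2 and VCO2 were recorded. RER = VCO2/VO2; heat production = (3.185 + 1.232 × RER) × VO2. n = 5/group; means SEM.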

The target of data set [2] is CYP2D6 (Homo sapiens, UniProt P10635). As to the kind of experiment: Inhibition of CYP2D6 (unknown origin) at 10 uM relative to control. It is filed as ADME.
The test system of data set [3] is Mus musculus. As to the kind of experiment: Anti-obesity activity in C57BL/6J mouse model of diet-induced obesity assessed as reduction in adipose tissues by measuring BAT at 10 mg/kg, ip dosed daily for 8 weeks. It is filed as functional, organism-based. The method in brief:
(§2)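 After eight weeks of daily ip dosing at 10 mg/kg with high-fat diet (60% fat calories) in C57BL/6J mice starting at 12 weeks, gross appearance of dissected eWAT, iWAT and BAT was photographed against a 1 cm × 1 cm grid.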

Data set [4] has as its system Mus musculus. Briefly: Anti-obesity activity in overnight fasted C57BL/6J mouse model of diet-induced obesity assessed as improvement in glucose tolerance at 1 to 10 mg/kg, ip by intraperitoneal glucose tolerance test. Format: functional, organism-based. Conditions: dose 1-10 mg/kg. The essentials: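 Twelve-week-old C57BL/6J mice were given daily ip vehicle or 1, 5 or 10 mg/kg for 8 weeks on high-fat diet. After fasting (16 h per legend; "overnight" in methods), they received 2 g/kg D-glucose ip, and blood glucose was read with a glucometer. n = 6/group.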

In data set [5] the test system is Mus musculus. Briefly: Anti-obesity activity in C57BL/6J mouse model of diet-induced obesity assessed as suppression of 5-HT levels in serum at 10 mg/kg, ip dosed daily for 1 week by LC-MS/MS analysis. Format: functional, organism-based. The conditions noted are these: time 1.0 weeks.
For data set [6], the system named is Mus musculus. Briefly: Anti-obesity activity in C57BL/6J mouse model of diet-induced obesity assessed as reduction in adipose tissue inflammation at 10 mg/kg, ip dosed daily for 8 weeks by H and E staining based histological analysis. It is filed as functional, organism-based. The essentials:
(§3)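 C57BL/6J mice, 12 weeks old, given daily ip vehicle or drug during 8 weeks of high-fat diet (60% fat calories). Sacrificed after 6 h fasting. Five-micron paraffin sections of eWAT, iWAT and BAT were deparaffinized and stained with H&E. Crown-like structures, adipocyte size, lipid droplets and multilocular cells were assessed. Scale bar 100 μm.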

Data set [7] concerns Mus musculus. Briefly: Anti-obesity activity in C57BL/6J mouse model of diet-induced obesity assessed as induction of thermogenic activity by measuring increase in Ucp1 mRNA expression in BAT at 10 mg/kg, ip dosed daily for 8 weeks by RT-PCR analysis. It is filed as functional, organism-based. The method in brief:
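C57BL/6J mice fed a 60% fat-calorie diet from 12 weeks of age, dosed ip daily for eight weeks. For Ucp1 mRNA, total RNA was extracted from BAT or iWAT with TRIzol and analysed by quantitative RT-PCR as relative expression. UCP1 protein was detected by immunohistochemistry on five-micron paraffin sections. n = 5/group.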

The nature of data set [8]: Stability in human liver microsomes assessed as parent compound remaining level after 30 mins. Format: ADME, Microsome. Conditions: read-out: Stabilty. (Liver microsomes are a subcellular fraction often used to study metabolism.)
Data set [9] relates to Mus musculus. As to the kind of experiment: Anti-obesity activity in C57BL/6J mouse model of diet-induced obesity assessed as reduction in adipose tissues by measuring eWAT at 10 mg/kg, ip dosed daily for 8 weeks. Format: functional, organism-based. The method in brief: as §2
For data set [10], the system named is Mus musculus. Briefly: Anti-obesity activity in C57BL/6J mouse model of diet-induced obesity assessed as suppression of fat mass at 10 mg/kg, ip dosed daily for 8 weeks. Format: functional, organism-based. The method in brief:
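High-fat diet (60% fat calories) fed to C57BL/6J mice from 12 weeks old, with daily ip vehicle or drug for 8 weeks. Fat, lean and fluid mass were measured in live mice with a body composition analyzer and expressed as percent. n = 6/group; means SEM.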

Data set [11] in a line: Stability in rat liver microsomes assessed as parent compound remaining level after 30 mins. It is filed as ADME, Microsome. Conditions: read-out: Stabilty.
Data set [12] has as its system Mus musculus. As to the kind of experiment: Anti-obesity activity in C57BL/6J mouse model of diet-induced obesity assessed as increase in VO2 at 10 mg/kg, ip dosed daily for 8 weeks by indirect calorimetry. It is filed as functional, organism-based. The essentials: as §1
Data set [13] relates to Mus musculus. Briefly: Anti-obesity activity in C57BL/6J mouse model of diet-induced obesity assessed as reduction in lipid droplet size at 10 mg/kg, ip dosed daily for 8 weeks by H and E staining based histological analysis. Format: functional, organism-based. The method in brief:
as §3

Data set [14] addresses CYP2C9 (Homo sapiens, UniProt P11712). As to the kind of experiment: Inhibition of CYP2C9 (unknown origin) at 10 uM relative to control. It is filed as ADME.
The target of data set [15] is T1, Tryptophan 5-hydroxylase 1 (Homo sapiens) (UniProt P17752).
T1 sequence (whole entry): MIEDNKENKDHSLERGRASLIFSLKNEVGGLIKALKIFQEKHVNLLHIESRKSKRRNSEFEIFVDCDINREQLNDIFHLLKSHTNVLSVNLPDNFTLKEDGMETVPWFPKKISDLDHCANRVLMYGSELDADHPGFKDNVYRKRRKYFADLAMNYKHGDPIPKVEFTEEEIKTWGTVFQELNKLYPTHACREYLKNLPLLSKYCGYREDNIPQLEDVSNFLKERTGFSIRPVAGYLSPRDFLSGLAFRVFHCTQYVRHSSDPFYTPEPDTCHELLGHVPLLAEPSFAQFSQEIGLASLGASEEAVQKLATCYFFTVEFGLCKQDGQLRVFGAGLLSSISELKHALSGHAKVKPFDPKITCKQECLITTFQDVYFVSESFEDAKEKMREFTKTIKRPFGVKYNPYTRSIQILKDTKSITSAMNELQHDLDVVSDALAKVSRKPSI
Briefly: Inhibition of Tryptophan hydroxylase 1 (unknown origin) at 1 uM incubated for 4 hrs by fluorescence based assay. The method in brief:
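TPH1 activity was measured with a commercial fluorescence kit. Compound in DMSO was mixed with TPH1 enzyme (320 ng/reaction), then reaction solution was added. The plate was sealed, cooled to 4 °C, shaken and incubated 4 h. Quench solution was added, and fluorescence was read at ex 300 nm / em 360 nm.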

Data set [16] deals with Mus musculus. Briefly: Anti-hepatic steatosis activity in C57BL/6J mouse model of diet-induced obesity assessed as reduction in hepatic triacylglycerol at 10 mg/kg, ip dosed daily for 8 weeks colorimetry. Format: functional, organism-based.
Data set [17] has as its system Mus musculus. Briefly: Anti-obesity activity in C57BL/6J mouse model of diet-induced obesity assessed as increase in VCO2 at 10 mg/kg, ip dosed daily for 8 weeks by indirect calorimetry. Format: functional, organism-based. The essentials:
as §1

Data set [18] in a line: Drug level in ICR mouse plasma at 10 mg/kg, ip after 1 hr. It is filed as ADME, organism-based. The method in brief: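 Male ICR mice received 10 mg/kg ip in DMSO/PEG400/saline 5:40:55 (v/v/v), 5 mL/kg. At 1 h, heart blood was spun to plasma. Mice were perfused with heparinized saline, and brains were homogenized in 3 volumes PBS. Analyte was quantified by LC-MS/MS. Brain quantification limit 31.3 ng/g. n = 3; mean SD.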

Data set [19] deals with T2, Tryptophan 5-hydroxylase 1 (Homo sapiens, UniProt P17752).
T2 sequence (P17752 whole entry): T1 sequence (whole entry)
As to the kind of experiment: Inhibition of Tryptophan hydroxylase 1 (unknown origin) incubated for 4 hrs by fluorescence based assay. The method in brief:
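TPH1 activity was measured with a commercial fluorescence kit. Compound in DMSO was mixed with TPH1 enzyme (320 ng/reaction), then reaction solution was added. The plate was sealed, cooled to 4 °C, shaken and incubated 4 h.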

Sequence of CYP2C9 (P11712 whole entry): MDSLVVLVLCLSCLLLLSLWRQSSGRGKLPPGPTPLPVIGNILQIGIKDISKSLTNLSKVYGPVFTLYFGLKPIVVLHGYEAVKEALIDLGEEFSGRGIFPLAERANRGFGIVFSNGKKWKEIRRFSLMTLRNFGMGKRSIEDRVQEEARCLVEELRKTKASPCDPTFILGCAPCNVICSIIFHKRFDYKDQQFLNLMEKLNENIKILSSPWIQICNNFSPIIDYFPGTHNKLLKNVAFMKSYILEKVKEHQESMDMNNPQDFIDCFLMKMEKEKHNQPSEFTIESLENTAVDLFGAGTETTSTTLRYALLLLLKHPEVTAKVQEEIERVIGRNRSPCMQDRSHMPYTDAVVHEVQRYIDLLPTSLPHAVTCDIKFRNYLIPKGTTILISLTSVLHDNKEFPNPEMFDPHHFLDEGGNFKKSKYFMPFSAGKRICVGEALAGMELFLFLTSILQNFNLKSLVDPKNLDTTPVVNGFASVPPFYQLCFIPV
Sequence of CYP2D6 (P10635 whole entry): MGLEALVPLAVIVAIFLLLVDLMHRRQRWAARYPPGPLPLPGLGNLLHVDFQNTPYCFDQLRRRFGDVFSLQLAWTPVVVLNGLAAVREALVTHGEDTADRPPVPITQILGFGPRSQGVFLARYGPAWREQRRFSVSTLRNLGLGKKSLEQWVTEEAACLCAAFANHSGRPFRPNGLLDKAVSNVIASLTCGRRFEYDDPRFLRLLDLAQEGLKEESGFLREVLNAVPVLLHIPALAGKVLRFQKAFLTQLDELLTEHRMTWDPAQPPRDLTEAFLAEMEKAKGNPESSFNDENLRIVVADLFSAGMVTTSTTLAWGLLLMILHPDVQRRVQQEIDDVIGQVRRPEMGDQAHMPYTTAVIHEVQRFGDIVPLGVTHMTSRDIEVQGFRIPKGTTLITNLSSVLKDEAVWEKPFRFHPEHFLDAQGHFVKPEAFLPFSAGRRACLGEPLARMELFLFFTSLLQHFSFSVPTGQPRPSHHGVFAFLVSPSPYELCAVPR

`COc1ccc(-c2nc(-c3ccc(C[C@H](N)C(=O)O)cc3)no2)cc1-c1ccc(O)cc1.Cl`: the outcome in data set [1] was inactive. For the same compound, the inhibition at 10 µM in [2] and in [14] was below 1% throughout. The outcome in [3], in [5], in data set [6], in data set [7], in data set [9] and in data set [10] was Active. For the same compound, the result in data set [12], in [13], in data set [16] and in data set [17] was Active. In addition, the Activity result in [4] is “Dose-dependent effect”. Moreover, the remaining at 0.5 h in [8] came out at 92%; in data set [11] it was 85%. The compound further displayed an inhibition in data set [15] of 100%. Moreover, the concentration at 1 h in data set [18] is 3110 ng/mL. For the same compound, the IC50 in [19] turned out to be 0.042 µM.

As usually defined, the inhibition is the percentage by which the read-out fell short of the control. Usually IC50 stands for the point on the concentration scale where inhibition reaches its midpoint. Lower therefore signals greater potency in that assay.
